From ChEMBL document CHEMBL1139356, “New uracil dimers showing erythroid differentiation inducing activities” (J Med Chem, 2009)
Blank lines part the entries; values can stand above or below the compound they belong to. Calls of active or inactive are those of the source. No cut-off for these calls is given here.

Key:
K562 [1] = assay: Inhibition of erythroid differentiation in human K562 cell assessed benzidine positive cells at 1 mM after 6 days by benzidine staining assay; assay type: functional; set-up: scale not given: the % may be the effect or the level left
Method in brief: (§1)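 K562 cells seeded at 30 000 cells/mL and cultured with compound at the stated concentration for a 6-day induction period. Benzidine staining scores the percentage of hemoglobin-containing (benzidine-positive) cells. Values are average ± SD of three independent experiments.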

K562 [2] = assay: Inhibition of erythroid differentiation in human K562 cell assessed benzidine positive cells at 600 uM after 6 days by benzidine staining assay; assay type: functional; set-up: scale not given: the % may be the effect or the level left; method in brief: as §1
K562 [3] = assay: Antiproliferative activity against human K562 cells after 4 days; assay type: functional, cell-based; conditions: K562, 96 h
K562 [4] = assay: Inhibition of erythroid differentiation in human K562 cell assessed benzidine positive cells at 500 nM after 6 days by benzidine staining assay; assay type: functional; set-up: scale not given: the % may be the effect or the level left; conditions: in the assay text read “at 100 nM” for “at 500 nM”; method in brief: as §1
K562 [5] = assay: Inhibition of erythroid differentiation in human K562 cell assessed benzidine positive cells at 300 uM after 6 days by benzidine staining assay; assay type: functional; set-up: scale not given: the % may be the effect or the level left; method in brief: as §1
K562 [6] = assay: Inhibition of erythroid differentiation in human K562 cell assessed benzidine positive cells at 2 mM after 6 days by benzidine staining assay; assay type: functional; set-up: scale not given: the % may be the effect or the level left; method in brief: as §1
MDA-MB-231 = assay: Antiproliferative activity against human MDA-MB-231 cells after 4 days; assay type: functional, cell-based; conditions: MDA-MB-231, 96 h
MCF7 = assay: Antiproliferative activity against human MCF7 cells after 4 days; assay type: functional, cell-based; conditions: MCF7, 96 h
K562 [7] = assay: Inhibition of erythroid differentiation in human K562 cell assessed benzidine positive cells at 400 uM after 6 days by benzidine staining assay; assay type: functional; set-up: scale not given: the % may be the effect or the level left
Method in brief: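 K562 cells cultured with 400 µM compound for 6 days. The proportion of hemoglobin-containing cells was scored by benzidine staining. Values are average ± SD of four independent experiments.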

K562 [8] = assay: Antiproliferative activity against human K562 cells after 4 days; conditions: K562, 96 h
[9] = Antiproliferative activity against human IB3-1 cells after 4 days; assay type: functional, cell-based; conditions: IB3-1, 96 h
RD = assay: Antiproliferative activity against human RD cells after 4 days; assay type: functional, cell-based; conditions: 96 h
K562 [10] = assay: Inhibition of erythroid differentiation in human K562 cell assessed benzidine positive cells at 800 uM after 6 days by benzidine staining assay; assay type: functional; set-up: scale not given: the % may be the effect or the level left; method in brief: as §1
K562 [11] = assay: Inhibition of erythroid differentiation in human K562 cell assessed benzidine positive cells at 200 uM after 6 days by benzidine staining assay; assay type: functional; method in brief: as §1
K562 [12] = assay: Inhibition of erythroid differentiation in human K562 cell assessed benzidine positive cells at 100 uM after 6 days by benzidine staining assay; assay type: functional; set-up: scale not given: the % may be the effect or the level left; method in brief: as §1

SMILES: CO[C@H]1C[C@@H]2CC[C@@H](C)[C@@](O)(O2)C(=O)C(=O)N2CCCC[C@H]2C(=O)O[C@H]([C@H](C)C[C@@H]2CC[C@@H](O)[C@H](OC)C2)CC(=O)[C@H](C)/C=C(\C)[C@@H](O)[C@@H](OC)C(=O)[C@H](C)C[C@H](C)/C=C/C=C/C=C/1C [SIROLIMUS]
Activity (K562 [1]): 75.5%

IC50 (K562 [3]): 420 µM
SMILES: CCCCCCCCn1cc(C(=O)NCCCCCCCCNC(=O)c2cn(CCCCCCCC)c(=O)[nH]c2=O)c(=O)[nH]c1=O
Activity (K562 [2]): 45%

IC50 (K562 [3]): 220 µM
SMILES: CCCCCCCCn1cc(C(=O)NCCCCCCCNC(=O)c2cn(CCCCCCCC)c(=O)[nH]c2=O)c(=O)[nH]c1=O
Activity (K562 [2]): 50%

SMILES: CO[C@H](C(=O)[C@@H](O)[C@@H](C)O)[C@@H]1Cc2cc3cc(O[C@H]4C[C@@H](O[C@@H]5C[C@@H](O)[C@H](O)[C@@H](C)O5)[C@H](O)[C@@H](C)O4)c(C)c(O)c3c(O)c2C(=O)[C@H]1O[C@H]1C[C@@H](O[C@@H]2C[C@@H](O)[C@@H](O[C@@H]3C[C@](C)(O)[C@H](O)[C@@H](C)O3)[C@@H](C)O2)[C@H](O)[C@@H](C)O1 [PLICAMYCIN]
Activity (K562 [4]): 86.8%

IC50 (K562 [3]): 247 µM
SMILES: CCCCCCCCn1cc(C(=O)O)c(=O)[nH]c1=O
Activity (K562 [5]): 30%

SMILES: CCCC(=O)O [BUTYRIC ACID]
Activity (K562 [6]): 32.5%

IC50 (MDA-MB-231): 171 µM
IC50 (MCF7): 197 µM
IC50 (K562 [8]): 517 µM
IC50 (K562 [3]): 517 µM
SMILES: CCCCCCCCn1cc(C(=O)NCc2ccc3ccc(CNC(=O)c4cn(CCCCCCCC)c(=O)[nH]c4=O)cc3c2)c(=O)[nH]c1=O
Activity (K562 [7]): 52%
Activity (K562 [2]): 78%
IC50 [9]: 505 µM
IC50 (RD): 76.6 µM

IC50 (K562 [3]): > 800 µM
SMILES: COC(=O)c1c[nH]c(=O)[nH]c1=O [ISOOROTIC ACID METHYL ESTER]
Activity (K562 [10]): 5%

IC50 (K562 [3]): > 800 µM
SMILES: CCOC(=O)Cn1cc(C(=O)NCCOCCNC(=O)c2cn(CC(=O)OCC)c(=O)[nH]c2=O)c(=O)[nH]c1=O
Activity (K562 [10]): 1%

IC50 (K562 [3]): 600 µM
SMILES: CCCCCCCCn1cc(C(=O)NCCCCCCNC(=O)c2cn(CCCCCCCC)c(=O)[nH]c2=O)c(=O)[nH]c1=O
Activity (K562 [2]): 40%

IC50 (K562 [3]): 75 µM
SMILES: CCCCCCCCn1cc(C(=O)NCc2ccccc2)c(=O)[nH]c1=O
Activity (K562 [11]): inactive
Activity (K562 [7]): inactive
Activity (K562 [2]): inactive
Activity (K562 [12]): 5%

IC50 (K562 [3]): 247 µM
SMILES: CCCCCCCCn1cc(C(=O)NCc2cccc(CNC(=O)c3cn(CCCCCCCC)c(=O)[nH]c3=O)c2)c(=O)[nH]c1=O
Activity (K562 [11]): 40%

IC50 (K562 [3]): 536 µM
SMILES: CCCCNC(=O)c1cn(C)c(=O)[nH]c1=O
Activity (K562 [10]): 5%
